In ChEMBL document CHEMBL1146820, “Parallel solid-phase synthesis of disubstituted (5-biphenyltetrazolyl) hydantoins and thiohydantoins targeting the growth hormone secretagogue receptor” (Bioorg Med Chem Lett, 2004) one finds IC50 data, which are given here for 14 compounds.

Bounds are passed on as bounds.

Growth hormone secretagogue receptor type 1, sequence (Q92847 whole entry): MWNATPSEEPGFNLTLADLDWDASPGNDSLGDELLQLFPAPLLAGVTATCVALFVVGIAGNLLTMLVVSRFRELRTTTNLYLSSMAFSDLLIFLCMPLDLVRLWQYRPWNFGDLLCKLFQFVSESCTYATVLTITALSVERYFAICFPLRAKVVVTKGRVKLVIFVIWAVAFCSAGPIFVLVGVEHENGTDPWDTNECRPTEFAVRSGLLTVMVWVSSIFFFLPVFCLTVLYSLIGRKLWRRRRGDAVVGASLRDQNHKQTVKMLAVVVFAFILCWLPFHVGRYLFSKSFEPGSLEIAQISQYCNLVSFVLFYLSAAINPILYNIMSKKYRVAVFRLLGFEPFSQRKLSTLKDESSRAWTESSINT

This experiment concerns the target Growth hormone secretagogue receptor type 1 (Homo sapiens, UniProt Q92847). Put plainly: Inhibition of ghrelin binding to Growth hormone secretagogue receptor expressed in BHK cells. It is filed as cell-based. The method in brief: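 Competition binding against ¹²⁵I-ghrelin at the human GHS receptor expressed in BHK cells. Values are displacement of the radiolabelled ghrelin tracer by the test compounds.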
With `CN(C)c1ccc(N2C(=O)[C@H](CCc3ccccc3)N(Cc3ccc(-c4ccccc4-c4nn[nH]n4)cc3)C2=S)cc1`, the IC50 is more than 100 µM.

As for `O=C1[C@H](CCc2ccccc2)N(Cc2ccc(-c3ccccc3-c3nn[nH]n3)s2)C(=O)N1CCCN1CCCCC1`, the IC50 turned out to be 15 µM.

Regarding `O=C1[C@H](CCc2ccccc2)N(Cc2ccc(-c3ccccc3-c3nn[nH]n3)cc2)C(=O)N1CCCN1CCCC1`, the IC50 is 1.1 µM.

Turning to `O=C1[C@H](CCc2ccccc2)N(Cc2ccc(-c3ccccc3-c3nn[nH]n3)cc2)C(=S)N1CCCN1CCOCC1`, the IC50 was 45 µM.

In turn, `CN(C)CCCN1C(=O)[C@H](CCc2ccccc2)N(Cc2ccc(-c3ccccc3-c3nn[nH]n3)cc2)C1=S` displayed an IC50 of 8.2 µM.

`NCCCN1C(=O)[C@H](CCc2ccccc2)N(Cc2ccc(-c3ccccc3-c3nn[nH]n3)cc2)C1=O`: the IC50 is more than 100 µM.

In turn, `O=C1[C@H](CCc2ccccc2)N(Cc2ccc(-c3ccccc3-c3nn[nH]n3)cc2)C(=O)N1CCCN1CCCCC1` gave an IC50 of 0.6 µM.

On to `O=C1[C@H](CCc2ccccc2)N(Cc2cc(-c3ccccc3-c3nn[nH]n3)cs2)C(=O)N1CCCN1CCCCC1`, for which the IC50 was found to be 1.3 µM.

In turn, `O=C1[C@H](Cc2c[nH]c3ccccc23)N(Cc2ccc(-c3ccccc3-c3nn[nH]n3)cc2)C(=O)N1C1CCNCC1` gave an IC50 of 50 µM.

As to `O=C1[C@H](CCc2ccccc2)N(Cc2ccc(-c3ccccc3-c3nn[nH]n3)cc2F)C(=O)N1CCCN1CCCCC1`, the IC50 came to 1.6 µM.

For the compound `CN(C)CCCN1C(=O)[C@H](CCc2ccccc2)N(Cc2ccc(-c3ccccc3-c3nn[nH]n3)cc2)C1=O`, the IC50 was found to be 4 µM.

Regarding `CN(C)C(=O)CCN1C(=O)[C@H](CCc2ccccc2)N(Cc2ccc(-c3ccccc3-c3nn[nH]n3)cc2)C1=O`, the IC50 is more than 100 µM.

`CN(C)CCCN1C(=O)[C@H](Cc2ccccc2)N(Cc2ccc(-c3ccccc3-c3nn[nH]n3)cc2)C1=S` showed an IC50 of 35 µM.

Compound `CN(C)CCCN1C(=O)[C@H](c2ccccc2)N(Cc2ccc(-c3ccccc3-c3nn[nH]n3)cc2)C1=S` had an IC50 of 35 µM.
